Experimental data from ChEMBL document CHEMBL4229456, “Salicylic Acid Derivatives Inhibit Oxalate Production in Mouse Hepatocytes with Primary Hyperoxaluria Type 1” (J Med Chem, 2018).
Active and inactive are the calls of the source. The rule behind the calls is not given here.

Tests used:
[1] = biological target: T1, 2-Hydroxyacid oxidase 1 (Mus musculus) (UniProt Q9WU19); experiment: Inhibition of mouse recombinant glycolate oxidase expressed in Escherichia coli at 25 uM using glycolate as substrate after 1 min by sulfonated DCIP dye-based assay relative to control
T1 sequence (whole entry): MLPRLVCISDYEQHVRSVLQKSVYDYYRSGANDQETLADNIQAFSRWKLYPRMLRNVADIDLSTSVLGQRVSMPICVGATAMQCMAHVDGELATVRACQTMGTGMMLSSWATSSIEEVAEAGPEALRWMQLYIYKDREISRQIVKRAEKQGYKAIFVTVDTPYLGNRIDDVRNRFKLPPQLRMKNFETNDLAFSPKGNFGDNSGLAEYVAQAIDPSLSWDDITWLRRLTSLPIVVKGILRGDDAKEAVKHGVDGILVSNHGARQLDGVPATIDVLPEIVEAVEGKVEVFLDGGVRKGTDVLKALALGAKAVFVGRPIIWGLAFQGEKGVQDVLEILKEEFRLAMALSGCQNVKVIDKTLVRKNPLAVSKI

2-Hydroxyacid oxidase 1 [2] = biological target: T2, 2-Hydroxyacid oxidase 1 (Mus musculus, UniProt Q9WU19); experiment: Inhibition of mouse recombinant glycolate oxidase expressed in Escherichia coli using glycolate as substrate by sulfonated DCIP dye-based assay
T2 sequence (Q9WU19 whole entry): T1 sequence (whole entry)
How it was run: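 Purified recombinant mGO (10 µL at 0.1 µg/µL) with saturating glycolate (22.2 mM) in 50 mM potassium phosphate pH 7. Compound at 0.2 µM–0.2 mM; H2O2 detected by HRP-coupled sulfonated DCIP/4-aminoantipyrine dye at 515 nm. IC50 from nonlinear dose-response fitting.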

[3] = biological target: T1, 2-Hydroxyacid oxidase 1 (Mus musculus); experiment: Inhibition of glycolate oxidase in C57BL/6 Agxt1-/- mouse hepatocytes using glycolate as substrate assessed as relative oxalate level at 10 uM after 24 hrs; assay type: cell-based
How it was run: (§1)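 Primary Agxt1-/- mouse hepatocytes in 6-well plates, serum-free Williams E with 5 mM glycolate, treated with 10 µM compound. Excreted oxalate measured 24 h later by oxalate oxidase–HRP colorimetric kit (595 nm) and expressed relative to untreated control. Mean ± SD, n = 3, one-way ANOVA.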

2-Hydroxyacid oxidase 1 [4] = biological target: T2, 2-Hydroxyacid oxidase 1; experiment: Inhibition of mouse recombinant glycolate oxidase expressed in Escherichia coli using glycolate as substrate by Dixon plot and Cornish-Bowden plot analysis
How it was run: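 Recombinant mGO held at constant enzyme concentration and tested with increasing inhibitor at several glycolate concentrations in the HRP/DCIP 515 nm assay. Inhibition type read from Cornish-Bowden and Dixon plots; Ki taken as the intersection of the lines.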

[5] = biological target: T1, 2-Hydroxyacid oxidase 1 (Mus musculus); experiment: Inhibition of glycolate oxidase in C57BL/6 Agxt1-/- mouse hepatocytes using glycolate as substrate assessed as reduction in oxalate production at 12.5 uM after 24 hrs post treatment relative to control; assay type: cell-based
How it was run: (§2)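 Agxt1-/- primary hepatocytes (3.0x10^5 cells/well), serum-free Williams E with 5 mM glycolate, treated at the stated concentrations. Medium oxalate quantified at the stated time by oxalate oxidase kit (H2O2/HRP, MBTH and DMAB, 595 nm) and expressed relative to control.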

[6] = biological target: T1, 2-Hydroxyacid oxidase 1 (Mus musculus); experiment: Inhibition of glycolate oxidase in C57BL/6 Agxt1-/- mouse hepatocytes using glycolate as substrate assessed as reduction in oxalate production at 6.25 uM after 24 hrs post treatment relative to control; assay type: cell-based; how it was run: as §2
[7] = biological target: T1, 2-Hydroxyacid oxidase 1 (Mus musculus); experiment: Inhibition of glycolate oxidase in C57BL/6 Agxt1-/- mouse hepatocytes using glycolate as substrate assessed as reduction in oxalate production at 12.5 uM after 48 hrs post treatment relative to control; assay type: cell-based; how it was run: as §2
Hepatocyte [8] = experiment: Cytotoxicity against C57BL/6 Agxt1-/- mouse hepatocytes after 24 to 48 hrs by Celltiter reagent based assay; assay type: cell-based
How it was run: (§3)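 Agxt1-/- hepatocytes (male C57BL/6, collagenase perfusion) seeded at 1.0x10^4 cells/well in 96-well plates and given the same compound concentrations as the 6-well oxalate cultures. At each time point, CellTiter 96 AQueous One reagent was added and incubated 2 h at 37°C, 5% CO2, with absorbance read at 493 nm.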

2-Hydroxyacid oxidase 1 [9] = biological target: T2, 2-Hydroxyacid oxidase 1; experiment: Inhibition of glycolate oxidase in C57BL/6 Agxt1-/- mouse hepatocytes using glycolate as substrate assessed as reduction in oxalate production after 24 hrs; assay type: cell-based
How it was run: (§4)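 Agxt1-/- hepatocytes from male C57BL/6 mice, 3.0x10^5 cells/well, in Williams E with 5% FBS and insulin/hydrocortisone. After 5 h, switched to serum-free medium and treated across a dose range with 5 mM glycolate. Medium harvested at 24, 48 and 72 h; oxalate measured by oxalate oxidase/HRP kit (MBTH/DMAB dye, 595 nm). EC50 from nonlinear regression of log concentration.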

2-Hydroxyacid oxidase 1 [10] = biological target: T2, 2-Hydroxyacid oxidase 1; experiment: Inhibition of glycolate oxidase in C57BL/6 Agxt1-/- mouse hepatocytes using glycolate as substrate assessed as reduction in oxalate production after 48 hrs; assay type: cell-based; how it was run: as §4
2-Hydroxyacid oxidase 1 [11] = biological target: T2, 2-Hydroxyacid oxidase 1; experiment: Inhibition of glycolate oxidase in C57BL/6 Agxt1-/- mouse hepatocytes using glycolate as substrate assessed as reduction in oxalate production after 72 hrs; assay type: cell-based; how it was run: as §4
[12] = biological target: T1, 2-Hydroxyacid oxidase 1 (Mus musculus); experiment: Potency index, ratio of EC50 for CCPST to EC50 for test compound for inhibition of glycolate oxidase in C57BL/6 Agxt1-/- mouse hepatocytes using glycolate as substrate assessed as reduction in oxalate production after 24 to 72 hrs; assay type: cell-based
[13] = biological target: T1, 2-Hydroxyacid oxidase 1 (Mus musculus); experiment: Potency index, ratio of EC50 for CCPST to EC50 for test compound for inhibition of glycolate oxidase in C57BL/6 Agxt1-/- mouse hepatocytes using glycolate as substrate assessed as reduction in oxalate production after 24 hrs; assay type: cell-based
[14] = Half life in mouse liver microsomes at 2 uM in presence of NADPH by LC-HRMS method; assay type: ADME, microsome
[15] = biological target: T1, 2-Hydroxyacid oxidase 1 (Mus musculus); experiment: Inhibition of glycolate oxidase in C57BL/6 Agxt1-/- mouse hepatocytes using glycolate as substrate assessed as reduction in oxalate production at 10 uM after 24 hrs; assay type: cell-based; how it was run: as §1
[16] = biological target: T1, 2-Hydroxyacid oxidase 1 (Mus musculus); experiment: Inhibition of glycolate oxidase in C57BL/6 Agxt1-/- mouse hepatocytes using glycolate as substrate assessed as reduction in oxalate production at 2.5 uM after 24 hrs post treatment relative to control; assay type: cell-based; how it was run: as §2
[17] = biological target: T1, 2-Hydroxyacid oxidase 1 (Mus musculus); experiment: Inhibition of glycolate oxidase in C57BL/6 Agxt1-/- mouse hepatocytes using glycolate as substrate assessed as reduction in oxalate production at 5 uM after 72 hrs post treatment; assay type: cell-based; how it was run: as §2
Hepatocyte [18] = experiment: Cytotoxicity against C57BL/6 Agxt1-/- mouse hepatocytes at 80 uM after 24 to 48 hrs by Celltiter reagent based assay; assay type: cell-based; how it was run: as §3
Armoracia rusticana = experiment: Inhibition of horseradish peroxidase at 20 uM after 1 min by sulfonated-DCIP dye based assay
How it was run: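 HRP counter-screen without mGO or glycolate: H2O2 (10 µL of 1:10 000) with HRP, sulfonated DCIP and 4-aminoantipyrine under mGO assay conditions, compound added from 1 mM DMSO stock. Absorbance read at 515 nm after 1 min, compared with an H2O2 standard curve. Run in duplicate.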

[19] = Drug metabolism in mouse liver microsomes assessed as metabolite formation at 2 uM in presence of NADPH after 60 mins by LC-HRMS method; assay type: ADME, microsome; details: 1 h
[20] = Activity against horseradish peroxidase by oxalate detection based assay
Mus musculus = experiment: Reduction in urine oxalate levels in Agxt1-/- mouse model at 110 mg/kg administered via oral gavage measured after 24 hrs post treatment for 11 days relative to control; assay type: functional; set-up: scale not given: the % may be the effect or the level left
2-Hydroxyacid oxidase 1 [21] = biological target: T2, 2-Hydroxyacid oxidase 1; experiment: Inhibition of glycolate oxidase in mouse Agxt1-/- hepatocytes using glycolate as substrate assessed as reduction in oxalate production after 72 hrs by sulfonated-DCIP dye-based assay; assay type: cell-based
2-Hydroxyacid oxidase 1 [22] = biological target: T2, 2-Hydroxyacid oxidase 1; experiment: Inhibition of glycolate oxidase in mouse Agxt1-/- hepatocytes using glycolate as substrate assessed as reduction in oxalate production after 48 hrs by sulfonated-DCIP dye-based assay; assay type: cell-based
2-Hydroxyacid oxidase 1 [23] = biological target: T2, 2-Hydroxyacid oxidase 1; experiment: Inhibition of glycolate oxidase in mouse Agxt1-/- hepatocytes using glycolate as substrate assessed as reduction in oxalate production after 24 hrs by sulfonated-DCIP dye-based assay; assay type: cell-based
2-Hydroxyacid oxidase 1 [24] = biological target: T2, 2-Hydroxyacid oxidase 1; experiment: Inhibition of mouse N-terminal His-tagged glycolate oxidase expressed in BL21(DE3) Escherichia coli using glycolate as substrate by Cornish-Bowden plot analysis
How it was run: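 Recombinant mouse GO came from E. coli carrying a pET15b Hao1 vector and was purified by affinity chromatography. Glycolate oxidation was run in 50 mM potassium phosphate pH 7. H2O2 was coupled through HRP with sulfonated DCIP/4-aminoantipyrine and read at 515 nm. Inhibitor and substrate concentrations were varied at constant enzyme, and Ki was taken from the line intersection in Cornish-Bowden and Dixon plots.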

[25] = biological target: T1, 2-Hydroxyacid oxidase 1 (Mus musculus); experiment: Inhibition of glycolate oxidase in C57BL/6 Agxt1-/- mouse hepatocytes using glycolate as substrate assessed as relative oxalate level at 12.5 uM after 24 hrs; assay type: cell-based
How it was run: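 Primary hepatocytes were isolated from male C57BL/6 Agxt1-/- mouse liver by in situ collagenase perfusion. They were plated at 3.0x10^5 cells/well in supplemented Williams E with 5% FBS, then switched after 5 h to serum-free medium and treated in the presence of 5 mM glycolate. Medium was collected at 24 h, or 48 and 72 h for dose-response. Oxalate was read by oxalate oxidase/HRP (MBTH/DMAB) at 595 nm relative to control.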

Row | SMILES | inhibition [1] [%] | IC50 (2-Hydroxyacid oxidase 1 [2]) [µM] | fold change (FC) [3] | also measured
1 | O=Cc1ccc(-c2ccc(O)c(C(=O)O)c2)o1 | 42.7 | 38.2 | 0 | Ki (2-Hydroxyacid oxidase 1 [4]): 47.2 µM; inhibition [5]: 106%; inhibition [6]: 67.3%; inhibition [7]: 62.3%; Activity (Hepatocyte [8]): Non-Toxic; EC50 (2-Hydroxyacid oxidase 1 [9]): 3.45 µM; EC50 (2-Hydroxyacid oxidase 1 [10]): 8.36 µM; EC50 (2-Hydroxyacid oxidase 1 [11]): 11.2 µM; Ratio EC50 [12]: 7; Ratio EC50 [13]: 5; half-life at 2 µM [14]: 13.3 min
2 | O=C(O)c1cc2cc(Br)ccc2cc1O | 42.3 | 39.9 | 0.99 | –
3 | O=C(O)c1ccc(-c2ccc([N+](=O)[O-])cc2)cc1O | 41.9 | 19.7 | 0.91 | –
4 | O=C(O)c1cc(-c2ccco2)ccc1O | – | – | 0 | EC50 (2-Hydroxyacid oxidase 1 [9]): 3.59 µM; EC50 (2-Hydroxyacid oxidase 1 [10]): 7.88 µM; EC50 (2-Hydroxyacid oxidase 1 [11]): 9.2 µM; inhibition [16]: 26.5%; inhibition [17]: Active; Activity (Hepatocyte [18]): Toxic; Ratio EC50 [12]: 7; inhibition (Armoracia rusticana): 12.6%; half-life at 2 µM [14]: 61.9 min; Drug metabolism [19]: Metabolite_Notdetected; EC50 [20]: 18 µM
5 | O=Cc1ccc(-c2ccc(C(=O)O)c(O)c2)o1 | 82.8 | 34.5 | 0.88 | –
6 | O=C(O)c1ccc(-c2cccs2)cc1O | 35.4 | 32.5 | 0.74 | –
7 | O=C(O)c1nnsc1Sc1ccc(Cl)cc1 | 34.8 | 43.5 | – | Activity (Mus musculus): 30 - 50%; EC50 (2-Hydroxyacid oxidase 1 [21]): 34 µM; EC50 (2-Hydroxyacid oxidase 1 [22]): 33 µM; EC50 (2-Hydroxyacid oxidase 1 [23]): 25.3 µM; IC50 (2-Hydroxyacid oxidase 1 [24]): 43.5 µM; Ki (2-Hydroxyacid oxidase 1 [24]): 20.3 µM; fold change (FC) [25]: 0.63
8 | O=C(O)c1ccc(-c2ccc(O)c(C(=O)O)c2)o1 | 0 | – | 0.68 | inhibition [15]: 30%
9 | COc1cccc(-c2ccc(C(=O)O)c(O)c2)c1 | 50.9 | 19.5 | 0.83 | –

Further compounds by falling IC50 (2-Hydroxyacid oxidase 1 [2]), results first:

Row | inhibition [1] [%] | IC50 (2-Hydroxyacid oxidase 1 [2]) [µM] | fold change (FC) [3] | SMILES | also measured
10 | 70.9 | 14.8 | 0.8 | O=C(O)c1cc(-c2ccc(OCc3ccccc3)cc2)ccc1O | –
11 | 52.1 | 9.4 | 0.93 | O=Cc1ccc(-c2ccc(O)c(C(=O)O)c2)s1 | –
12 | 77.7 | 8.3 | 0.72 | O=C(O)c1ccc(-c2ccccc2COc2cc(F)cc(F)c2)cc1O | –
13 | 98 | 4.6 | 0.88 | O=C(O)c1cc(-c2ccc(CO)o2)ccc1O | –
14 | 98.6 | 4.4 | 0.62 | O=C(O)c1ccc(-c2ccccc2COc2cccc(C(F)(F)F)c2)cc1O | inhibition [15]: 30%
15 | 96.2 | 3.5 | 0.68 | O=C(O)c1cc(-c2ccccc2COc2cccc(C(F)(F)F)c2)ccc1O | inhibition [15]: 30%
